ChEMBL document CHEMBL2034971, “Appraisal of GABA and PABA as linker: design and synthesis of novel benzamide based histone deacetylase inhibitors” (Eur J Med Chem, 2012)
pIC50: −log10 of the molar value.

How the values were obtained:
Histone deacetylase 1 = Histone deacetylase 1 (Homo sapiens, UniProt Q13547); assay: Inhibition of HDAC1 using Fluor de Lys as substrate by fluorescence analysis
U-251 = assay: Growth inhibition of human U251 cells after 2 days by MTT assay; format: functional; details: U-251, 48 h
HCT-116 = assay: Growth inhibition of human HCT116 cells after 2 days by MTT assay; format: functional; details: HCT-116, 48 h; for CC50: read-out: LC50 (the source's name)
[1] = Antitumor activity against mouse EAC cells allografted in Swiss albino mouse assessed as decrease in tumor weight at 0.2 mmol/kg, ip administered from day 1 to day 7 every 24 hrs; format: functional; details: Ehrlich
Summary of the method: (§1)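 EAC cells kept by intraperitoneal passage in Swiss albino mice (18-20 g, 10 weeks) every 10 days; 9-day-old cells in isotonic saline adjusted to 10×10^6 cells/mL, 0.1 mL per 10 g injected ip on day 0. Seven daily ip doses in PBS pH 7.2 (0.1 mL/10 g), days 1-7; vehicle control. Day 8 sacrifice after 6 h fast.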

[2] = Antitumor activity against mouse EAC cells allografted in Swiss albino mouse assessed as decrease in tumor cell at 0.2 mmol/kg, ip administered from day 1 to day 7 every 24 hrs; format: functional; details: Ehrlich; summary of the method: as §1
[3] = target: T1, NAD-dependent protein deacetylase sirtuin-1 (Homo sapiens, UniProt Q96EB6); assay: Inhibition of SIRT1
T1 sequence (Q96EB6 whole entry): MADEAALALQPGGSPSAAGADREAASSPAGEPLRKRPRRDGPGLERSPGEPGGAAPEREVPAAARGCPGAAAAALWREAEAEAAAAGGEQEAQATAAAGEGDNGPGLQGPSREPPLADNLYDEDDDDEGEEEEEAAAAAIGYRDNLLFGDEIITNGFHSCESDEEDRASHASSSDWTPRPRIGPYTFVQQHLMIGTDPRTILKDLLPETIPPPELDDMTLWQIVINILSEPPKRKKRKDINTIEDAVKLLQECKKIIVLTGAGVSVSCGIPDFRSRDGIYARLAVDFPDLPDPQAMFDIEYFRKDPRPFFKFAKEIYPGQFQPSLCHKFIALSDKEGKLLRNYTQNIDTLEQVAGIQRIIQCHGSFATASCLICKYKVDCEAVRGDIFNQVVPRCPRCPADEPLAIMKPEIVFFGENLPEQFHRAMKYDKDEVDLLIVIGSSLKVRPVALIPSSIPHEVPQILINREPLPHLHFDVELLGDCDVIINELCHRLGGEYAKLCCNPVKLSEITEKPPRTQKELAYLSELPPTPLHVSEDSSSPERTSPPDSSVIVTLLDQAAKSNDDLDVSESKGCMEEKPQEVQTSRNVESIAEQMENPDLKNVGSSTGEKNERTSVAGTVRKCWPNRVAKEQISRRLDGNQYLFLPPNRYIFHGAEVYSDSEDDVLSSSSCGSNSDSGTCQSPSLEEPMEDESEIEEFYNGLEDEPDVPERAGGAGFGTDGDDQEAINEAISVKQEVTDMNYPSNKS

[4] = Antitumor activity against mouse EAC cells allografted in Swiss albino mouse assessed as decrease in tumor weight at 1 mg/kg, ip administered from day 1 to day 7 every 24 hrs; format: functional; details: Ehrlich, route intraperitoneal; summary of the method: as §1
[5] = Antitumor activity against mouse EAC cells allografted in Swiss albino mouse assessed as decrease in tumor cell at 1 mg/kg, ip administered from day 1 to day 7 every 24 hrs; format: functional; details: Ehrlich, route intraperitoneal; summary of the method: as §1

Chain of Histone deacetylase 1 (Q13547 whole entry): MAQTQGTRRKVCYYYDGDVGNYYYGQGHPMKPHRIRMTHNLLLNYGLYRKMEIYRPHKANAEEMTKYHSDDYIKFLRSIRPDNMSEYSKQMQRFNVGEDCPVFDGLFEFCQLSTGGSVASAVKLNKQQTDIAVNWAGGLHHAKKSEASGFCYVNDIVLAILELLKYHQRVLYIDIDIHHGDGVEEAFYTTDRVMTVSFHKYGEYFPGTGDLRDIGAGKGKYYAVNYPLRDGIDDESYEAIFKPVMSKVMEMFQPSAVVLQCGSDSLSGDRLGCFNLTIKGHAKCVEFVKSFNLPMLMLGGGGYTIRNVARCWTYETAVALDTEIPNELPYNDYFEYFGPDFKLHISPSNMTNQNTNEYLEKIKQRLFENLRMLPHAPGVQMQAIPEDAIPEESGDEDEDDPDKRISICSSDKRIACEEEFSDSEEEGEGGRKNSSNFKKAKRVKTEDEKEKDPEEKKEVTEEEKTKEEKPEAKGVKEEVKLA

SMILES | pIC50 (Histone deacetylase 1) | GI50 (U-251) | LC50 (concentration killing 50% of cells) (U-251) | TGI (U-251) | GI50 (HCT-116) | TGI (HCT-116) | CC50 (HCT-116) | inhibition in vivo at 200 µmol/kg [1] | inhibition in vivo at 200 µmol/kg [2] | pIC50 [3] | inhibition in vivo at 1 mg/kg [4] | inhibition in vivo at 1 mg/kg [5]
Nc1ccccc1NC(=O)CCCNCC(=O)Nc1ccc(Br)cc1 | 5.77 | 10.4 µM | > 100 µM | 80 µM | 7.7 µM | 55.5 µM | > 100 µM | 73.8% | 68.7% |  |  | 
Nc1ccccc1NC(=O)CCCNCC(=O)Nc1ccccc1 | 5.04 | > 100 µM | > 100 µM | > 100 µM | 70.4 µM | > 100 µM | > 100 µM | 25% | 19.1% |  |  | 
Nc1ccccc1NC(=O)CCCNCC(=O)Nc1ccccc1Cl | 5.54 | 28.6 µM | > 100 µM | > 100 µM | 21.8 µM | > 100 µM | > 100 µM | 21.4% | 12.7% |  |  | 
Nc1ccccc1NC(=O)CCCNCC(=O)Nc1cccc(Cl)c1 | 5.74 | 19.5 µM | > 100 µM | > 100 µM | 11.6 µM | 75 µM | > 100 µM | 32.1% | 22.5% |  |  | 
Nc1ccccc1NC(=O)CCCNCC(=O)Nc1ccc(Cl)cc1 | 5.85 | 11.4 µM | > 100 µM | 75 µM | 5.5 µM | 45 µM | > 100 µM | 72.7% | 75% |  |  | 
Nc1ccccc1NC(=O)CCCNCC(=O)Nc1ccccc1[N+](=O)[O-] | 5.51 | 32 µM | > 100 µM | > 100 µM | 2.8 µM | 32 µM | > 100 µM | 41.3% | 10.5% |  |  | 
Nc1ccccc1NC(=O)CCCNCC(=O)Nc1cccc([N+](=O)[O-])c1 | 5.64 | 15 µM | > 100 µM | 93.5 µM | 0.9 µM | 22.5 µM | > 100 µM | 40.6% | 36% |  |  | 
Nc1ccccc1NC(=O)CCCNCC(=O)Nc1ccc([N+](=O)[O-])cc1 | 6.05 | 9.4 µM | > 100 µM | 66 µM | 0.6 µM | 8.5 µM | > 100 µM | 78.5% | 76.5% |  |  | 
COc1ccc(NC(=O)CNCCCC(=O)Nc2ccccc2N)cc1 | 5.44 | 34 µM | > 100 µM | > 100 µM | 8.6 µM | 44 µM | > 100 µM | 63.8% | 63.3% |  |  | 
Cc1ccc(NC(=O)CNCCCC(=O)Nc2ccccc2N)cc1 | 5.12 | 57 µM | > 100 µM | > 100 µM | 17.9 µM | > 100 µM | > 100 µM | 42.8% | 18.9% |  |  | 
Nc1ccccc1NC(=O)CCCNCC(=O)Nc1cc(Cl)ccc1Cl | 5.05 | 44 µM | > 100 µM | > 100 µM | 31 µM | 78 µM | > 100 µM | 50% | 50.9% |  |  | 
Nc1ccccc1NC(=O)c1ccc(NCC(=O)Nc2ccccc2)cc1 | 5.13 | 65 µM | > 100 µM | > 100 µM | 45.3 µM | > 100 µM | > 100 µM | 18.5% | 30.5% |  |  | 
Nc1ccccc1NC(=O)c1ccc(NCC(=O)Nc2ccc(Br)cc2)cc1 | 5.80 | 10.8 µM | > 100 µM | 45 µM | 6.8 µM | 47.5 µM | > 100 µM | 76.3% | 73.5% |  |  | 
Nc1ccccc1NC(=O)c1ccc(NCC(=O)Nc2ccccc2Cl)cc1 | 5.54 | 24.2 µM | > 100 µM | > 100 µM | 9.5 µM | > 100 µM | > 100 µM | 43.3% | 31.4% |  |  | 
Nc1ccccc1NC(=O)c1ccc(NCC(=O)Nc2cccc(Cl)c2)cc1 | 5.60 | 15.4 µM | > 100 µM | 88 µM | 11.5 µM | > 100 µM | > 100 µM | 68.4% | 51.7% |  |  | 
Nc1ccccc1NC(=O)c1ccc(NCC(=O)Nc2ccc(Cl)cc2)cc1 | 6.00 | 9.4 µM | > 100 µM | 62.5 µM | 4.2 µM | 62.5 µM | > 100 µM | 79.4% | 73.3% |  |  | 
Nc1ccccc1NC(=O)c1ccc(NCC(=O)Nc2ccccc2[N+](=O)[O-])cc1 | 5.70 | 18 µM | > 100 µM | 83 µM | 3.5 µM | 25 µM | > 100 µM | 12.9% | 19.7% |  |  | 
Nc1ccccc1NC(=O)c1ccc(NCC(=O)Nc2cccc([N+](=O)[O-])c2)cc1 | 5.85 | 13.5 µM | > 100 µM | 52 µM | 1.1 µM | 9 µM | > 100 µM | 67.6% | 40.4% |  |  | 
Nc1ccccc1NC(=O)c1ccc(NCC(=O)Nc2ccc([N+](=O)[O-])cc2)cc1 | 6.15 | 8.2 µM | > 100 µM | 42.5 µM | 0.6 µM | 6.5 µM | > 100 µM | 83.3% | 77.5% |  |  | 
COc1ccc(NC(=O)CNc2ccc(C(=O)Nc3ccccc3N)cc2)cc1 | 5.51 | 25.5 µM | > 100 µM | > 100 µM | 7.5 µM | 38 µM | > 100 µM | 66.6% | 62.3% |  |  | 
Cc1ccc(NC(=O)CNc2ccc(C(=O)Nc3ccccc3N)cc2)cc1 | 5.35 | 84 µM | > 100 µM | > 100 µM | 12.6 µM | > 100 µM | > 100 µM | 43.3% | 25.2% |  |  | 
Nc1ccccc1NC(=O)c1ccc(NCC(=O)Nc2cc(Cl)ccc2Cl)cc1 | 5.07 | 38.6 µM | > 100 µM | > 100 µM | 7.9 µM | 66 µM | > 100 µM | 58.3% | 56.2% |  |  | 
Nc1ccccc1NC(=O)c1ccc(CNC(=O)OCc2cccnc2)cc1 [ENTINOSTAT] |  | 6.5 µM |  | 40 µM | 0.6 µM | > 100 µM | > 100 µM |  |  | < 4.00 |  | 
CO[C@@]12[C@H](COC(N)=O)C3=C(C(=O)C(C)=C(N)C3=O)N1C[C@@H]1N[C@@H]12 [MITOMYCIN] |  |  |  |  |  |  |  |  |  |  | 100% | 100%
